# ChEMBL document CHEMBL1275435, “A naturally occurring proline-to-alanine amino acid change in Fks1p in Candida parapsilosis, Candida orthopsilosis, and Candida metapsilosis accounts for reduced echinocandin susceptibility” (Antimicrob Agents Chemother, 2008)
# *1 amine or outer side, *2 acyl side, *3 side chain or, on linkers, in order; H or OH if unused. Where a SMILES comes first, the peptide text is derived from it. Bridges are numbered along the chain shown (N, C = ends). [ ]: non-standard residue; d: D form. The star is where a group is joined. pTerphenylCO(4''-OnC5H11) = CCCCCOc1ccc(-c2ccc(-c3ccc(C(=O)*)cc3)cc2)cc1; Orn(4R-OH,5R-OH) = O=C([C@H](C[C@@H](O)[C@@H](O)N[*:3])N[*:1])[*:2]; hTyr(3S-OH,4S-OH) = N[C@H](C(=O)O)[C@H](O)[C@@H](O)c1ccc(O)cc1; Pro(3S-OH,4S-Me) = C[C@H]1CN[C@H](C(=O)O)[C@H]1O; Hyp = O=C(O)[C@@H]1C[C@@H](O)CN1
# What was measured:
# [1] = Inhibition of Candida albicans M122 glucan synthase assessed as [3H]UDPG incorporation
# Procedure, shortened: (§1)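 Cells were grown with vigorous shaking at 30°C to early stationary phase in YPD. Membrane GS was partially purified by product entrapment, using 10-fold more cells for low-activity strains. The polymerization assay was started by adding GS, with drug serially diluted from 0.01 to 10,000 ng/ml. Reactions ran 60 min at 25°C and were stopped on ice. IC50 came from sigmoidal variable-slope fits, as arithmetic means ± SD of three repetitions on three days.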
# [2] = Inhibition of Candida albicans ATCC 90028 glucan synthase assessed as [3H]UDPG incorporation; procedure, shortened: as §1
# [3] = Inhibition of Candida parapsilosis H5 glucan synthase assessed as [3H]UDPG incorporation; procedure, shortened: as §1
# [4] = system: Saccharomyces cerevisiae; assay: Antifungal activity against FKS1 deficient Saccharomyces cerevisiae BY4742 by CLSI method; format: functional
# [5] = system: Candida parapsilosis; assay: Antifungal activity against Candida parapsilosis H4 by CLSI method; format: functional; details: Lodderomyces parapsilosis
# [6] = Inhibition of Candida glabrata T51916 glucan synthase assessed as [3H]UDPG incorporation; set-up: species or system Nakaseomyces glabratus; procedure, shortened: as §1
# [7] = Inhibition of Candida parapsilosis H4 glucan synthase assessed as [3H]UDPG incorporation; procedure, shortened: as §1
# [8] = system: Candida albicans; assay: Antifungal activity against Candida albicans ATCC 90028 by CLSI method; format: functional
# [9] = system: Candida parapsilosis; assay: Antifungal activity against Candida parapsilosis ATCC 22019 by CLSI method; format: functional; details: Lodderomyces parapsilosis
# [10] = Inhibition of Candida orthopsilosis H10 glucan synthase assessed as [3H]UDPG incorporation; procedure, shortened: as §1
# [11] = Inhibition of Candida glabrata ATCC 90030 glucan synthase assessed as [3H]UDPG incorporation; set-up: species or system Nakaseomyces glabratus; procedure, shortened: as §1
# [12] = system: Candida orthopsilosis; assay: Antifungal activity against Candida orthopsilosis 981224 by CLSI method; format: functional; details: Lodderomyces orthopsilosis
# [13] = system: Candida orthopsilosis; assay: Antifungal activity against Candida orthopsilosis H10 by CLSI method; format: functional; details: Lodderomyces orthopsilosis
# [14] = Inhibition of Candida metapsilosis am-2006-0113 glucan synthase assessed as [3H]UDPG incorporation; procedure, shortened: as §1
# [15] = system: Candida parapsilosis; assay: Antifungal activity against Candida parapsilosis H5 by CLSI method; format: functional; details: Lodderomyces parapsilosis
# [16] = Inhibition of Saccharomyces cerevisiae BY4742-FKS1P649A mutant glucan synthase assessed as [3H]UDPG incorporation; procedure, shortened: as §1
# [17] = system: Nakaseomyces glabratus; assay: Antifungal activity against Candida glabrata T51916 by CLSI method; format: functional
# [18] = system: Candida albicans; assay: Antifungal activity against Candida albicans ATCC 36082 by CLSI method; format: functional
# [19] = system: Candida albicans; assay: Antifungal activity against Candida albicans M122 by CLSI method; format: functional
# [20] = Inhibition of Candida metapsilosis 960161 glucan synthase assessed as [3H]UDPG incorporation; procedure, shortened: as §1
# [21] = Inhibition of Candida orthopsilosis 981224 glucan synthase assessed as [3H]UDPG incorporation; procedure, shortened: as §1
# [22] = system: Saccharomyces cerevisiae; assay: Antifungal activity against Saccharomyces cerevisiae BY4742-FKS1P649A mutant by CLSI method; format: functional
# Procedure, shortened: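 Broth microdilution following CLSI M27-A2, run in YPD broth (1% yeast extract, 2% Bacto peptone, 2% dextrose). MICs are geometric means of at least three repetitions on three separate days.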
# [23] = system: Saccharomyces cerevisiae; assay: Antifungal activity against Saccharomyces cerevisiae BY4742 by CLSI method; format: functional
# [24] = system: Nakaseomyces glabratus; assay: Antifungal activity against Candida glabrata ATCC 90030 by CLSI method; format: functional
# [25] = system: Candida metapsilosis; assay: Antifungal activity against Candida metapsilosis 960161 by CLSI method; format: functional; details: Lodderomyces metapsilosis
# [26] = system: Candida albicans; assay: Antifungal activity against Candida albicans Sc5314 by CLSI method; format: functional
# [27] = Inhibition of Candida albicans Sc5314 glucan synthase assessed as [3H]UDPG incorporation; procedure, shortened: as §1
# [28] = Inhibition of Candida parapsilosis ATCC 22019 glucan synthase by assessed as [3H]UDPG incorporation; procedure, shortened: as §1
# [29] = Inhibition of Candida albicans ATCC 36082 glucan synthase assessed as [3H]UDPG incorporation; procedure, shortened: as §1
# [30] = system: Candida metapsilosis; assay: Antifungal activity against Candida metapsilosis am-2006-0113 by CLSI method; format: functional; details: Lodderomyces metapsilosis
# [31] = Inhibition of Saccharomyces cerevisiae BY4742 glucan synthase assessed as [3H]UDPG incorporation; procedure, shortened: as §1
smiles,measurement,setting,value
"CCCCCOc1ccc(-c2ccc(-c3ccc(C(=O)N[C@H]4C[C@@H](O)[C@@H](O)NC(=O)[C@@H]5[C@@H](O)[C@@H](C)CN5C(=O)[C@H]([C@@H](C)O)NC(=O)[C@H]([C@H](O)[C@@H](O)c5ccc(O)cc5)NC(=O)[C@@H]5C[C@@H](O)CN5C(=O)[C@H]([C@@H](C)O)NC4=O)cc3)cc2)cc1 [ANIDULAFUNGIN] ({pTerphenylCO(4''-OnC5H11)}-[Orn(4R-OH,5R-OH)]T[Hyp][hTyr(3S-OH,4S-OH)]T[Pro(3S-OH,4S-Me)]; lactam 1-C)",IC50,[1],0.53013 µg/mL
same,Ki,[1],0.646 µg/mL
same,IC50,[2],0.00163 µg/mL
same,Ki,[2],0.00143 µg/mL
same,IC50,[3],0.23707 µg/mL
same,Ki,[3],0.43167 µg/mL
same,MIC,[4],0.015 µg/mL
same,MIC,[5],2.24 µg/mL
same,IC50,[6],0.20686 µg/mL
same,Ki,[6],0.712 µg/mL
same,IC50,[7],0.11012 µg/mL
same,Ki,[7],0.3685 µg/mL
same,MIC,[8],0.02 µg/mL
same,MIC,[9],1.1 µg/mL
same,IC50,[10],0.16317 µg/mL
same,Ki,[10],0.111 µg/mL
same,IC50,[11],0.00377 µg/mL
same,MIC,[12],1.26 µg/mL
same,MIC,[13],0.79 µg/mL
same,IC50,[14],0.1264 µg/mL
same,Ki,[14],0.0414 µg/mL
same,MIC,[15],1.59 µg/mL
same,IC50,[16],1.663 µg/mL
same,Ki,[16],2.374 µg/mL
same,MIC,[17],1.59 µg/mL
same,MIC,[18],0.02 µg/mL
same,MIC,[19],0.15 µg/mL
same,IC50,[20],0.1333 µg/mL
same,Ki,[20],0.129 µg/mL
same,IC50,[21],0.1419 µg/mL
same,Ki,[21],0.0465 µg/mL
same,MIC,[22],0.5 µg/mL
same,MIC,[23],0.03 µg/mL
same,MIC,[24],0.05 µg/mL
same,MIC,[25],0.79 µg/mL
same,MIC,[26],0.08 µg/mL
same,IC50,[27],0.00089 µg/mL
same,Ki,[27],0.00133 µg/mL
same,IC50,[28],0.44203 µg/mL
same,Ki,[28],0.6395 µg/mL
same,IC50,[29],0.00183 µg/mL
same,Ki,[29],0.00063 µg/mL
same,MIC,[30],0.63 µg/mL
same,IC50,[31],0.10737 µg/mL
same,Ki,[31],0.06895 µg/mL
